One block for each molecule: values may come before it.
How the values were obtained:
[1] = molecular target: T1, OATP-B (SLCO2B1, OATP2B1) (Homo sapiens, UniProt O94956); assay: TP_TRANSPORTER: inhibition of E1S uptake (E1S: 0.00476 uM, lactic acid: 10000 uM) in OATP-B-expressing HEK293 cells; assay type: functional, cell-based; set-up: scale not given: the % may be the effect or the level left; conditions: probe E1S (0.00476 uM), read-out: Activity
T1 sequence (O94956 whole entry): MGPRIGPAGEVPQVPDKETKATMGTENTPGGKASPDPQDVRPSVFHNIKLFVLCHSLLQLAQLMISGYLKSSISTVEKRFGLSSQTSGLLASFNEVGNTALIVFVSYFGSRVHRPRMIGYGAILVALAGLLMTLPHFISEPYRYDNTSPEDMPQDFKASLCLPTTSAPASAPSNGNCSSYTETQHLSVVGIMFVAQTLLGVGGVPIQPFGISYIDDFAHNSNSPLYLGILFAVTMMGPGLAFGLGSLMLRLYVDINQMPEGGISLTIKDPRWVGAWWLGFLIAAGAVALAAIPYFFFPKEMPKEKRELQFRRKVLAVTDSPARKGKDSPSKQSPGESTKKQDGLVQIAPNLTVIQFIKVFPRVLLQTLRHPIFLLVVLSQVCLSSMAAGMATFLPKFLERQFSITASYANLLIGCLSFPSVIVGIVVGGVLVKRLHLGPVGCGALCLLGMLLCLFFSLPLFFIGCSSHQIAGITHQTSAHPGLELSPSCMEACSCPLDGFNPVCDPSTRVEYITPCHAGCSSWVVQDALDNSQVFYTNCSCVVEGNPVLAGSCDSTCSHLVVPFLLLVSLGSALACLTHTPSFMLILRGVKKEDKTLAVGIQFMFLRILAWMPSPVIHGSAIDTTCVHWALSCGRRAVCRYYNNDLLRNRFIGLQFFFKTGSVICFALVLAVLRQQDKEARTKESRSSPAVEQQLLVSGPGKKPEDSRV
Outline: (§1)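 HEK293 cells transfected with pcDNA3/OATP-B or empty vector (mock) by calcium phosphate, harvested 40-48 h later and suspended. Preincubated 20 min at 37°C at pH 7.4, then [3H]estrone-3-sulfate (4.76 nM) uptake for 10 min at 37°C in MES-buffered medium, pH 5.5. Cells separated by silicone oil centrifugal filtration and counted by scintillation. Mock-corrected uptake given as % of no-inhibitor control; mean ± S.E.M., n=3 or 4.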

[2] = molecular target: T1, OATP-B (SLCO2B1, OATP2B1); assay: TP_TRANSPORTER: inhibition of E1S uptake (E1S: 0.00476 uM, oxalic acid: 10000 uM) in OATP-B-expressing HEK293 cells; assay type: functional, cell-based; set-up: scale not given: the % may be the effect or the level left; conditions: probe E1S (0.00476 uM), read-out: Activity; outline: as §1
[3] = molecular target: T1, OATP-B (SLCO2B1, OATP2B1); assay: TP_TRANSPORTER: inhibition of E1S uptake (E1S: 0.00476 uM, phthalic acid: 10000 uM) in OATP-B-expressing HEK293 cells; assay type: functional, cell-based; set-up: scale not given: the % may be the effect or the level left; conditions: probe E1S (0.00476 uM), read-out: Activity; outline: as §1
[4] = molecular target: T1, OATP-B (SLCO2B1, OATP2B1); assay: in vitro; conditions: HEK293 cells expressing OATP-B, probe E1S (0.00476 uM)
[5] = molecular target: T2, Solute carrier organic anion transporter family member 2B1 (Homo sapiens, UniProt O94956); assay: TP_TRANSPORTER: uptake (pH 5.5) in OATP-B-expressing HEK293 cells; assay type: functional, cell-based; conditions: hek293, pH 5.5
T2 sequence (O94956 whole entry): T1 sequence (O94956 whole entry)

[6] = molecular target: T1, OATP-B (SLCO2B1, OATP2B1); assay: TP_TRANSPORTER: inhibition of E1S uptake (E1S: 0.00476 uM, citric acid: 10000 uM) in OATP-B-expressing HEK293 cells; assay type: functional, cell-based; set-up: scale not given: the % may be the effect or the level left; conditions: probe E1S (0.00476 uM), read-out: Activity; outline: as §1
[7] = molecular target: T2, Solute carrier organic anion transporter family member 2B1; assay: TP_TRANSPORTER: uptake (pH 7.4) in OATP-B-expressing HEK293 cells; assay type: functional, cell-based; conditions: hek293, pH 7.4
[8] = molecular target: T1, OATP-B (SLCO2B1, OATP2B1); assay: TP_TRANSPORTER: inhibition of E1S uptake (E1S: 0.00476 uM, benzoic acid: 10000 uM) in OATP-B-expressing HEK293 cells; assay type: functional, cell-based; set-up: scale not given: the % may be the effect or the level left; conditions: probe E1S (0.00476 uM), read-out: Activity; outline: as §1
[9] = molecular target: T1, OATP-B (SLCO2B1, OATP2B1); assay: in vitro; conditions: HEK293 cells expressing OATP-B, probe E1S (0.00476 uM); remark: listed apart in the source

activity at 10000 uM [1]: 85.6%
SMILES: C[C@@H](O)C(=O)O [D-LACTIC ACID]

activity at 10000 uM [2]: 83.9%
SMILES: O=C(O)C(=O)O [OXALIC ACID]

SMILES: O=C(O)c1ccccc1C(=O)O [PHTHALIC ACID]
activity at 10000 uM [3]: 42.7%

activity at 10000 uM [4]: 59.7%
SMILES: O=C(O)c1cccnc1 [NIACIN]

Activity [5]: substrate [+]
SMILES: CC[C@H](C)C(=O)O[C@H]1C[C@H](O)C=C2C=C[C@H](C)[C@H](CC[C@@H](O)C[C@@H](O)CC(=O)O)[C@H]21 [PRAVASTATIN]

SMILES: O=C(O)CC(O)(CC(=O)O)C(=O)O [CITRIC ACID]
activity at 10000 uM [6]: 97.7%

Activity [7]: substrate [+]
SMILES: C[C@]12CC[C@@H]3c4ccc(OS(=O)(=O)O)cc4CC[C@H]3[C@@H]1CCC2=O [ESTRONE SULFURIC ACID]

activity at 10000 uM [8]: 56.1%
SMILES: O=C(O)c1ccccc1 [BENZOIC ACID]

activity at 10000 uM [9]: 86.1%
SMILES: CC(=O)O [ACETIC ACID]

— ChEMBL document CHEMBL2074314, “Involvement of human organic anion transporting polypeptide OATP-B (SLC21A9) in pH-dependent transport across intestinal apical membrane” (J Pharmacol Exp Ther, 2003)
